From PubChem BioAssay
IDH1 mut inh – inhibitors of IDH1 R132H reductase, primary screen, biochemical, plate reader, single point | AID 624101, 2012 | inhibition, % at 10 µM | 70,000 tested, 0.18% active | Isocitrate dehydrogenase [NADP] cytoplasmic (Homo sapiens), O75874 | diaphorase/resazurin fluorescence, 60 min; in the data active means inhibition above about 34%; inconclusive means no clear call, values can overlap the other calls; inactive means below about 11%;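 further: 0% = DMSO and 100% = no enzyme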
T cruzi growth-1 – T. cruzi intracellular proliferation inhibitors, primary screen, cell-based, beta-gal Tulahuen parasites, NIH3T3 host, luminescence. inhibition, % at 8.34 µM. 77,000 tested, 5.9% active. T. cruzi beta-gal in NIH3T3, GalScreen luminescence, 90 h;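 active means mean inhibition above about 93%, with at least 55% of replicates each passing it, limit read from the data, passing the limit was not always enough; inconclusive means only one of those two conditions holds; inactive means neither condition holds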
KDM4C inh – inhibitors of GASC-1 (KDM4C) histone demethylase, primary screen, biochemical, single concentration HTS. GST-KDM4C 2-372, H3K9me3 peptide, LANCE TR-FRET. AID 720574, 2013. 96,000 tested, 0.15% active. Lysine-specific demethylase 4C (Homo sapiens), Q9H3R0. inhibition, % at 12.5 µM;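 active means mean replicate inhibition above about 25%, with at least 55% of replicates also reaching it, limit read from the data, passing the limit was not always enough; inconclusive means only one of those two conditions met; inactive means neither condition met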
Target sequence (Q9H3R0 2-372 limits assumed): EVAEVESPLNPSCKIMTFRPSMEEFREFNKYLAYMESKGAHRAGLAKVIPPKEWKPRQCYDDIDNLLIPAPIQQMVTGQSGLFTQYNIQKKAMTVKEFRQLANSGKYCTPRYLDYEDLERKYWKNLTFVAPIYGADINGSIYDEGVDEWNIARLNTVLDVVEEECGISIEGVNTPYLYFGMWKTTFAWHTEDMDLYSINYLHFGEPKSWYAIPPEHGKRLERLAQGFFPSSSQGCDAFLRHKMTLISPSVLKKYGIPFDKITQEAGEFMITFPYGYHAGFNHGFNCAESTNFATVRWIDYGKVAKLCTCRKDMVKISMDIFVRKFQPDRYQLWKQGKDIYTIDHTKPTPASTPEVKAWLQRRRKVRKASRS
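Material: GST-tagged GASC-1 (JMJD2C) catalytic fragment, aa 2-372. Input: enzyme final amount 10 nM. Medium: HEPES buffer, pH 7.5, plus ascorbate. Reagent: H3K9me3 peptide substrate, Fe(II), 2-oxoglutarate. Doses: single dose. Times: reaction 30 min RT, detection step 1 h RT. Measured by: LANCE TR-FRET. Evaluation: Fall in 671/618 emission ratio as inhibition.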
T cruzi growth-2 – T. cruzi intracellular proliferation inhibitors, confirmation, cell-based, NIH3T3 host, beta-gal parasite, luminescence, cherry-pick. shares compounds with T cruzi growth-1. inhibition, % at 8.35 µM. AID 651739, 2012. 5,600 tested, 72% active. T. cruzi beta-gal in NIH3T3, GalScreen luminescence, 90 h;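 active means mean replicate inhibition above about 95% and at least 55% of replicates individually reaching it, limit read from the data; inconclusive means only one of the two criteria is met; inactive means neither criterion is met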
T cruzi growth-3 – inhibitors of intracellular T. cruzi replication, confirmation, NIH3T3 host cells, beta-gal parasites, cherry-pick, set 2; shares compounds with T cruzi growth-1; T. cruzi beta-gal in NIH3T3, GalScreen luminescence, 90 h; inhibition, % at 2.09 µM; 5,600 tested, 21% active; AID 651740, 2012;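 active means mean inhibition above about 95%, with at least 55% of replicates also reaching it, limit read from the data; inconclusive means meets just one of the two conditions; inactive means meets neither condition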;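 further: plate controls were neutral control median for no effect and positive control median for full effect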
NIH3T3 tox – cytotoxicity in mouse NIH/3T3 fibroblasts, confirmation, cytotoxicity control for T. cruzi proliferation inhibitor project, cell-based, cherry-pick, single point; shares compounds with T cruzi growth-1; NIH/3T3 viability, CellTiter-Glo ATP luminescence, 90 h; cytotoxicity (signal decrease), % at 8.35 µM; 5,600 tested, 14% active; AID 651742, 2012;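 active means mean signal decrease across replicates above about 35% based on untreated-well scatter, with enough replicates individually passing, limit read from the data; inconclusive means no rule stated though some were filed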;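 further: 0% = median of neutral control wells and 100% = median of positive control wells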
3T3 cytotox 2 – NIH/3T3 fibroblast cytotoxicity, confirmation, cytotoxicity control, cell-based, cherry-pick, single point, set 2 | shares compounds with T cruzi growth-1 | NIH/3T3 viability, CellTiter-Glo ATP luminescence, 90 h | inhibition, % at 24.9 µM | 5,600 tested, 56% active | AID 651744, 2012;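 active means mean loss of cell viability signal at or above a set limit, and enough replicates individually reaching it; inconclusive means meets only the mean limit or only the replicate share; inactive means meets neither condition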;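 further: 0% = median of neutral control wells and 100% = median of positive control wells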
* = called active by the depositor. This is one part of a sample in which hits are shown more often than they occur.

Results for C[C@H]1CN([C@@H](C)CO)C(=O)c2cccc(NC(=O)c3nc4ccccc4s3)c2O[C@@H]1CN(C)Cc1ccccc1 ?
T cruzi growth-1: 77.3; KDM4C inh: -2.0

How did CNC[C@@H]1Oc2cc(C#Cc3ccccc3)ccc2S(=O)(=O)N([C@H](C)CO)C[C@H]1C do in these assays?
IDH1 mut inh: -1.9; KDM4C inh: -3.2

Results for C[C@H](CO)N1C[C@H](C)[C@@H](CN(C)C)Oc2ccc(NC(=O)Nc3ccccc3)cc2C1=O ?
IDH1 mut inh: 0.0; T cruzi growth-1: 30.0; KDM4C inh: 0.7

What do the screens show for `CCC(=O)N(C)C[C@@H]1Oc2cc(C#Cc3ccccc3)ccc2S(=O)(=O)N([C@H](C)CO)C[C@@H]1C`?
IDH1 mut inh: 0.4; KDM4C inh: -2.1

How did C[C@H]1CCCCO[C@@H](CN(C)C(=O)C2CCCCC2)[C@@H](C)CN([C@@H](C)CO)C(=O)c2cc(NC(=O)Nc3ccc(F)cc3)ccc2O1 do in these assays?
T cruzi growth-1: inconclusive; KDM4C inh: -1.8; T cruzi growth-2: 111.0*; T cruzi growth-3: 23.6; NIH3T3 tox: -6.6; 3T3 cytotox 2: 6.7

What do the screens show for `COc1ccc(-c2ccc([C@H]3[C@H]4CN(C(=O)c5ccc(F)cc5)CCCCN4[C@H]3CO)cc2)cc1`?
T cruzi growth-1: 76.3; KDM4C inh: -2.0

What do the screens show for `CCS(=O)(=O)N1CCCCN2[C@H](CO)[C@H](c3ccc(-c4cccc(C#N)c4)cc3)[C@H]2C1`?
T cruzi growth-1: 127.9*; KDM4C inh: -2.4; T cruzi growth-2: 97.2*; T cruzi growth-3: 52.9; NIH3T3 tox: 52.5*; 3T3 cytotox 2: 45.9*

How did CCC(=O)N(C)C[C@@H]1Oc2cc(C#CCC(C)C)ccc2S(=O)(=O)N([C@@H](C)CO)C[C@H]1C do in these assays?
IDH1 mut inh: 1.0; T cruzi growth-1: 51.0; KDM4C inh: -0.5

How did C[C@H]1CCCCO[C@H](CN(C)C(=O)Nc2ccc(C(F)(F)F)cc2)[C@@H](C)CN([C@@H](C)CO)C(=O)c2cc(NC(=O)Cc3ccccc3)ccc2O1 do in these assays?
IDH1 mut inh: 0.1; T cruzi growth-1: inconclusive; KDM4C inh: -1.2; T cruzi growth-2: 101.1*; T cruzi growth-3: 113.1*; NIH3T3 tox: 29.8; 3T3 cytotox 2: 16.6

Results for C[C@@H]1CCCCO[C@@H](CN(C)C(=O)C2CCCCC2)[C@H](C)CN([C@H](C)CO)C(=O)c2cc(NS(=O)(=O)c3cccs3)ccc2O1 ?
T cruzi growth-1: 70.9; KDM4C inh: -1.4

How did COc1ccc(NC(=O)Nc2ccc3c(c2)C(=O)N([C@@H](C)CO)C[C@@H](C)[C@H](CN(C)C(=O)C2CCCCC2)OCCCC[C@H](C)O3)cc1 do in these assays?
IDH1 mut inh: 0.6; T cruzi growth-1: 65.3; KDM4C inh: 0.3

Results for C[C@H]1CN([C@@H](C)CO)C(=O)c2cc(NC(=O)NC3CCCCC3)ccc2O[C@@H]1CN(C)Cc1ccc(-c2ccccc2)cc1 ?
IDH1 mut inh: 2.9; T cruzi growth-1: -75.3; KDM4C inh: -2.0

What do the screens show for `COc1ccccc1NC(=O)N(C)C[C@@H]1Oc2ncc(C#CCC(C)C)cc2C(=O)N([C@H](C)CO)C[C@@H]1C`?
IDH1 mut inh: -0.2; T cruzi growth-1: 74.0; KDM4C inh: -3.2

Results for C[C@H](O)C#Cc1ccc([C@@H]2[C@@H](CO)N3CCCCN(C(=O)c4cccc(F)c4)C[C@@H]23)cc1 ?
T cruzi growth-1: 46.5; KDM4C inh: -0.4

Results for CCCNC(=O)N(C)C[C@@H]1Oc2ncc(/C=C/c3ccccc3)cc2C(=O)N([C@H](C)CO)C[C@H]1C ?
IDH1 mut inh: 0.1; T cruzi growth-1: 67.3; KDM4C inh: 0.4

Results for C/C=C/c1ccc([C@@H]2[C@@H](CO)N(C(C)=O)[C@H]2CNC(=O)c2ccncc2)cc1 ?
T cruzi growth-1: 47.9; KDM4C inh: 0.4

How did C[C@H](CO)N1C[C@H](C)[C@@H](CN(C)CC2CCCC2)Oc2cc(C3=CCCC3)ccc2S1(=O)=O do in these assays?
IDH1 mut inh: 0.8; T cruzi growth-1: 102.8*; KDM4C inh: -5.7; T cruzi growth-2: 103.1*; T cruzi growth-3: 65.1; NIH3T3 tox: 8.1; 3T3 cytotox 2: 107.2*

How did Cc1noc(C)c1S(=O)(=O)Nc1ccc2c(c1)CC(=O)N([C@@H](C)CO)C[C@@H](C)[C@@H](CN(C)S(=O)(=O)c1ccc(Cl)cc1)O2 do in these assays?
T cruzi growth-1: inconclusive; KDM4C inh: 0.0; T cruzi growth-2: 71.1; T cruzi growth-3: 33.5; NIH3T3 tox: 2.8; 3T3 cytotox 2: 38.8*

Results for COc1ccc(S(=O)(=O)N(C)C[C@@H]2Oc3cc(Br)ccc3S(=O)(=O)N([C@H](C)CO)C[C@@H]2C)cc1 ?
T cruzi growth-1: inconclusive; KDM4C inh: -1.8; T cruzi growth-2: 101.3*; T cruzi growth-3: 39.4; NIH3T3 tox: 14.7; 3T3 cytotox 2: 61.4*

Results for COc1ccc(S(=O)(=O)N2CCCCN3[C@@H](CO)[C@H](c4ccc(C#CC5CC5)cc4)[C@@H]3C2)cc1 ?
T cruzi growth-1: 109.0*; KDM4C inh: -0.7; T cruzi growth-2: 101.6*; T cruzi growth-3: 66.4; NIH3T3 tox: 45.3*; 3T3 cytotox 2: 104.5*

What do the screens show for `CNC(=O)C[C@H]1CC[C@@H]2[C@@H](COc3ccc(NC(=O)Nc4ccccc4F)cc3C(=O)N2C)O1`?
T cruzi growth-1: 39.6; KDM4C inh: 0.8

What do the screens show for `CC1C=NC(S(=O)(=O)N2CC[C@H]3[C@@H](CO)N(C)c4ccc(-c5ccccc5)cc4[C@H]32)=N1` (some centres undefined)?
T cruzi growth-1: 90.7; KDM4C inh: 2.1

How did O=C(C[C@@H]1C[C@H]2c3cc(NC(=O)C4CCOCC4)ccc3O[C@H]2[C@@H](CO)O1)NCC(F)(F)F do in these assays?
IDH1 mut inh: -0.2; T cruzi growth-1: -36.7; KDM4C inh: 0.8
